These results are taken from ChEMBL document CHEMBL1153722, “Design, synthesis, and characterization of peptide-based rab geranylgeranyl transferase inhibitors” (J Med Chem, 2009).

Square brackets hold non-standard residues; d marks the D form. Peptide text beside a SMILES is read from it. * marks the point of attachment. Hydrocinnamoyl = O=C(CCc1ccccc1)*; Undecanoyl = CCCCCCCCCCC(=O)*; pGlu = O=C1CC[C@@H](C(=O)O)N1; Ac6c = NC1(C(=O)O)CCCCC1; Morpholide = C1CN(*)CCO1; Cbz = O=C(OCc1ccccc1)*; NHNH2 = NN*; NHOH = ON*

For the assay, the species on record is Rattus norvegicus. Nature of the assay: Inhibition of rat recombinant Rab geranylgeranyltransferase at 100 uM in presence of canine Rab7 and rat REP1 NBD-FPP based continuous fluorimetric assay. The method in brief:
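Continuous fluorometric assay in 96/384-well format: 3 μM Rab7, 3 μM REP1, 9 μM NBD-FPP and 400 nM RabGGTase, with or without inhibitor. […] IC50 was calculated from three independent measurements.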
For the compound `CCCCCCCCCCCC(=O)N[C@@H](Cc1c[nH]cn1)C(=O)N[C@@H](Cc1c[nH]cn1)C(=O)N[C@@H](Cc1ccc(O)cc1)C(=O)NCCCn1ccnc1`, the inhibition (as a rule, the drop in the measured response relative to a control, in per cent) amounted to 124%.

Regarding `CCCCCCCCCCCCCCCC(=O)N[C@@H](Cc1ccc(O)cc1)C(=O)N[C@@H](Cc1ccc(O)cc1)C(=O)N[C@@H](Cc1ccc(O)cc1)C(=O)NCc1ccc(F)cc1F`, the inhibition was 92%.

For the compound `CCCCCCCCCCCOc1ccc(C(=O)N[C@@H](Cc2c[nH]cn2)C(=O)N[C@@H](Cc2c[nH]cn2)C(=O)N[C@@H](Cc2c[nH]cn2)C(=O)NCC(O)CO)cc1` (stereo not given in full), the inhibition worked out at 37%.

With `CCCCCCCCCCCOc1ccc(C(=O)N[C@@H](Cc2ccc(O)cc2)C(=O)N[C@@H](Cc2ccc(O)cc2)C(=O)N[C@@H](Cc2ccc(O)cc2)C(=O)OCCN)cc1`, the inhibition came to 40%.

Regarding `CC(C)CCNC(=O)[C@H](CO)NC(=O)CNC(=O)[C@H](CO)NC(=O)/C=C/c1ccc(F)cc1`, the inhibition is 85%.

As for `C=CCCCCCCCCCOC(=O)[C@H](CO)NC(=O)CNC(=O)[C@H](CO)NC(=O)/C=C/c1ccc(F)cc1`, the inhibition was found to be 57%.

In the case of `O=C(CNC(=O)[C@H](Cc1ccc(O)cc1)NCCc1ccc(F)cc1)N[C@@H](Cc1ccc(O)cc1)C(=O)N1CCOCC1`, the inhibition amounted to 92%.

Turning to `CCCCCCCCCCC(=O)N[C@@H](Cc1ccc(O)cc1)C(=O)N[C@@H](Cc1c[nH]cn1)C(=O)N[C@@H](Cc1ccc(O)cc1)C(=O)NO` (Undecanoyl-Tyr-His-Tyr-{NHOH}), the inhibition came out at 88%. In the case of `NNC(=O)[C@H](CO)NC(=O)CNC(=O)[C@H](CO)NC(=O)CCc1ccccc1` (Hydrocinnamoyl-Ser-Gly-Ser-NHNH2), the inhibition is 94%.

Turning to `CCCCCCCCCCCOc1ccc(C(=O)N[C@@H](Cc2ccc(O)cc2)C(=O)N[C@@H](Cc2ccc(O)cc2)C(=O)N[C@@H](Cc2ccc(O)cc2)C(=O)N(C)CCc2ccccn2)cc1`, the inhibition came out at 86%. Regarding `CC[C@H](C)[C@H](NC(=O)/C=C/c1ccc(F)cc1)C(=O)N[C@@H](C)C(=O)N[C@@H](CCC(N)=O)C(=O)Nc1ccc(F)c(Cl)c1`, the inhibition was determined as 46%.

As for `O=C(CNC(=O)C1CCCN1C(=O)/C=C/c1ccccc1)NC(Cc1ccccc1)C(=O)NCc1ccc(F)cc1F` (stereo not given), the inhibition was determined as 54%. In the case of `CC(C)C[C@H](NC(=O)[C@H](CO)NC(=O)[C@H](Cc1ccccc1)NC(=O)/C=C/c1ccc(F)cc1)C(=O)O`, the inhibition is 71%.

Regarding `CC(C)(C)Oc1ccc(C[C@H](NC(=O)CNC(=O)[C@H](Cc2cn(C(c3ccccc3)(c3ccccc3)c3ccccc3)cn2)NC(=O)c2coc(-c3ccccc3)n2)C(=O)O)cc1`, the inhibition came to 80%.

With `COC(=O)[C@H](CO)NC(=O)CNC(=O)[C@H](Cc1ccccc1)NC(=O)c1coc(-c2ccccc2)n1`, the inhibition came out at 115%.

Regarding `CC(=O)Nc1cc(C(=O)N2CCC[C@H]2C(=O)N[C@@H](C(=O)N[C@@H](CCC(=O)O)C(=O)O)C(C)C)ccc1[N+](=O)[O-]`, the inhibition was 95%.

For `NC(=O)CC[C@H](NC(=O)[C@H](Cc1ccccc1)NC(=O)CNC(=O)CCc1ccccc1)C(=O)N1CCOCC1` (Hydrocinnamoyl-Gly-Phe-Gln-Morpholide), the inhibition was found to be 89%.

For `CCCCCCCCCCCOc1ccc(C(=O)N[C@@H](Cc2ccc(O)cc2)C(=O)N[C@@H](Cc2ccc(O)cc2)C(=O)N[C@@H](Cc2ccc(O)cc2)C(=O)NCC(O)CO)cc1` (stereo not given in full), the inhibition is 90%. For `O=C(CCNC(=O)[C@H](Cc1c[nH]cn1)NC(=O)OCc1ccccc1)N[C@@H](Cc1ccc(O)cc1)C(=O)Nc1nccs1`, the inhibition was found to be 73%.

For `O=C(N[C@H](Cc1ccc(O)cc1)C(=O)N[C@@H](Cc1ccc(O)cc1)C(=O)N[C@@H](Cc1ccc(O)cc1)C(=O)O)OCc1ccccc1`, the inhibition came to 42%. Then `O=C(N[C@@H](Cc1cnc[nH]1)C(=O)N[C@@H](Cc1ccccc1)C(=O)N[C@@H](Cc1ccc(O)cc1)C(=O)O)OCc1ccc([N+](=O)[O-])cc1`, with 61%; and `CCCCCCCCCCCCCC(=O)OC[C@H](NC(=O)[C@@H](NC(=O)[C@H](CCCCNC(=O)c1coc(-c2ccccc2)n1)NC(=O)c1coc(-c2ccccc2)n1)[C@H](C)O)C(=O)O`, with 54%.

With `CCCCCCCCCCCOc1ccc(C(=O)N[C@@H](Cc2ccc(O)cc2)C(=O)N[C@@H](Cc2ccc(O)cc2)C(=O)N[C@@H](Cc2ccc(O)cc2)C(=O)NC2CCCCC2)cc1`, the inhibition was determined as 91%.

As to `NNC(=O)[C@H](CCC(N)=O)NC(=O)[C@H](Cc1ccccc1)NC(=O)CNC(=O)CCc1ccccc1` (Hydrocinnamoyl-Gly-Phe-Gln-NHNH2), the inhibition amounted to 93%. The same measure for `CCCCCCCCCCCOc1ccc(C(=O)N[C@@H](Cc2c[nH]cn2)C(=O)N[C@@H](Cc2c[nH]cn2)C(=O)N[C@@H](Cc2c[nH]cn2)C(N)=O)cc1`: 32%. In the case of `O=C(CNC(=O)[C@H](Cc1ccc(O)cc1)NC(=O)c1ccc(F)cc1)N[C@@H](Cc1ccc(O)cc1)C(=O)O`, the inhibition amounted to 90%. In the case of `CC(C)C[C@H](NC(=O)[C@H](CO)NC(=O)[C@H](Cc1ccccc1)NC(=O)/C=C/c1ccc(F)cc1)C(=O)Nc1nccs1`, the inhibition is 94%. For `NNC(=O)[C@H](CCC(N)=O)NC(=O)[C@H](Cc1ccccc1)NC(=O)[C@H](CO)NC(=O)CCc1ccccc1` (Hydrocinnamoyl-Ser-Phe-Gln-NHNH2), the inhibition was determined as 104%. As to `CC(C)C[C@H](NC(=O)c1coc(-c2ccccc2)n1)C(=O)NCC(=O)N[C@@H](Cc1c[nH]cn1)C(=O)Nc1ccc(F)cc1F`, the inhibition was 88%. As to `O=C(CNC(=O)[C@H](Cc1ccccc1)NC(=O)c1coc(-c2ccccc2)n1)N[C@@H](CO)C(=O)O`, the inhibition was 106%. Regarding `O=C(CCc1ccccc1)N[C@@H](CO)C(=O)N[C@@H](Cc1ccccc1)C(=O)N[C@@H](CO)C(=O)O` (Hydrocinnamoyl-Ser-Phe-Ser-OH), the inhibition is 95%. In the case of `CC(C)C[C@H](NC(=O)[C@@H]1CCCN1C(=O)/C=C/c1ccccc1)C(=O)N[C@@H](Cc1ccccc1)C(=O)O`, the inhibition was found to be 80%.

Consider `CCCCCCCCCCC(=O)N[C@@H](Cc1ccc(O)cc1)C(=O)N[C@@H](Cc1c[nH]cn1)C(=O)N[C@@H](Cc1c[nH]cn1)C(=O)NO` (Undecanoyl-Tyr-His-His-{NHOH}), for which the inhibition is 84%. `NC(=O)[C@H](Cc1ccc(O)cc1)NC(=O)CNC(=O)[C@H](Cc1c[nH]cn1)NC(=O)OCc1ccccc1` (Cbz-His-Gly-Tyr-NH2): the inhibition is 89%.

As for `CCCCCCCCCCC(=O)N[C@@H](Cc1ccc(O)cc1)C(=O)N[C@@H](Cc1c[nH]cn1)C(=O)N[C@@H](Cc1c[nH]cn1)C(=O)NCCCCN`, the inhibition is 73%.

For the compound `C=CCCCCCCCCCOC(=O)[C@H](CCC(N)=O)NC(=O)[C@H](Cc1ccccc1)NC(=O)[C@H](CO)NC(=O)CCc1ccccc1`, the inhibition turned out to be 120%. Regarding `COC(=O)[C@H](CC(C)C)NC(=O)[C@H](COC(C)(C)C)NC(=O)[C@H](Cc1ccccc1)NC(=O)c1ccc(-c2ccccc2)cc1`, the inhibition is 84%. Then `CCCCCCCCCCC(=O)N[C@@H](Cc1c[nH]cn1)C(=O)N[C@@H](Cc1ccccc1)C(=O)N[C@@H](Cc1ccc(O)cc1)C(=O)NO` (Undecanoyl-His-Phe-Tyr-{NHOH}), with 89%; and `O=C(/C=C/c1ccc(F)cc1)N[C@@H](CO)C(=O)N[C@@H](Cc1ccccc1)C(=O)N[C@@H](CO)C(=O)OCCCl`, with 84%; and `COC(=O)NNC(=O)[C@H](CCC(=O)O)NC(=O)[C@H](NC(=O)[C@@H]1CCCN1C(=O)c1ccc([N+](=O)[O-])c(NC(C)=O)c1)C(C)C`, with 101%. Then `CCCCCCCCCCCOc1ccc(C(=O)N[C@@H](Cc2c[nH]cn2)C(=O)N[C@@H](Cc2ccc(O)cc2)C(=O)N[C@@H](Cc2ccccc2)C(=O)NC2CCCCC2)cc1`, with 56%; and `CCCCCCCCCCCOC(=O)[C@H](CO)NC(=O)CNC(=O)[C@H](CO)NC(=O)/C=C/c1ccc(F)cc1`, with 70%; and `O=C(N[C@@H](Cc1ccc(O)cc1)C(=O)N[C@@H](Cc1ccc(O)cc1)C(=O)N[C@@H](Cc1ccc(O)cc1)C(=O)NC1CCCCC1)c1ccc(F)cc1F`, with 88%.

In the case of `O=C(/C=C/c1ccc(F)cc1)N[C@@H](CO)C(=O)N[C@@H](Cc1ccccc1)C(=O)N[C@@H](CO)C(=O)Nc1ccccc1`, the inhibition was 73%. With `O=C(CNC(=O)c1coc(-c2ccccc2)n1)N[C@@H](Cc1c[nH]cn1)C(=O)N[C@@H](Cc1c[nH]cn1)C(=O)O`, the inhibition was 96%. In the case of `CCCCCCCCCCCNC(=O)[C@H](Cc1ccc(O)cc1)NC(=O)CNC(=O)[C@H](Cc1ccc(O)cc1)NC(=O)CCc1ccc(F)cc1`, the inhibition came to 88%. For the compound `COC(=O)[C@H](Cc1ccc(O)cc1)NC(=O)CNC(=O)[C@H](Cc1ccc(O)cc1)NC(=O)c1ccc(F)cc1`, the inhibition turned out to be 93%. Take `COC(=O)C1(NC(=O)[C@H](CCCCN)NC(=O)[C@H](CC(C)C)NC(=O)[C@@H]2CCC(=O)N2)CCCCC1` ([pGlu]LK[Ac6c]-OMe): the inhibition was determined as 98%. The same measure for `CCCCCCCCCCCOc1ccc(C(=O)N[C@@H](Cc2cnc[nH]2)C(=O)N[C@@H](Cc2ccc(O)cc2)C(=O)N[C@@H](Cc2ccccc2)C(=O)NCC(O)CO)cc1` (stereo not given in full): 93%; for `O=C(/C=C/c1ccc(F)cc1)N[C@@H](CO)C(=O)N[C@@H](Cc1ccccc1)C(=O)N[C@@H](CO)C(=O)Nc1ccc(N2CCOCC2)cc1`: 79%; for `NC(=O)CC[C@H](NC(=O)[C@H](Cc1ccccc1)NC(=O)[C@H](CO)NC(=O)CCc1ccccc1)C(=O)Nc1ccc(F)cc1F`: 104%.

Take `CCCCCCCCCCCOc1ccc(C(=O)N[C@@H](Cc2ccc(O)cc2)C(=O)N[C@@H](Cc2ccc(O)cc2)C(=O)N[C@@H](Cc2ccc(O)cc2)C(=O)OCCCl)cc1`: the inhibition came out at 107%.

Regarding `COC(=O)[C@H](Cc1ccc(O)cc1)NC(=O)CNC(=O)[C@H](Cc1ccc(O)cc1)NC(=O)CCc1ccc(F)cc1`, the inhibition was found to be 90%.

Regarding `C[C@H](NC(=O)C(Br)C(Br)c1ccc(F)cc1)C(=O)NCC(=O)N[C@@H](Cc1ccc(O)cc1)C(=O)Nc1ccc(F)cc1F` (stereo not given in full), the inhibition was determined as 69%. As for `O=C(CNC(=O)[C@H](Cc1ccc(O)cc1)NC(=O)c1coc(-c2ccccc2)n1)N[C@@H](Cc1c[nH]cn1)C(=O)O`, the inhibition was found to be 86%.
